Tests used:
Type in all cases: functional, organism-based
Candida albicans = experiment: Inhibitory activity against Candida albicans
Summary of the method: (§1)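 Microbroth dilution in YEPD (1% yeast extract, 2% peptone, 2% glucose, […]), starting inoculum A595 0.2–0.3; compounds as twofold serial dilutions down from 1 mM, growth control on same plate. Shaken at 35 °C; A595 read at addition and 2 h later. Triplicates averaged, IC50 (50% growth inhibition) calculated. Strains: C. albicans JRW #5, C. krusei WM 03,204 (clinical isolates), C. tropicalis ATCC 750.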

Candida tropicalis = experiment: Inhibitory activity against Candida tropicalis; summary of the method: as §1
Pichia kudriavzevii = experiment: Inhibitory activity against Candida krusei; summary of the method: as §1

Molecule	IC50 (Candida albicans; Candida albicans)	IC50 (Candida tropicalis; Candida tropicalis)	IC50 (Pichia kudriavzevii; Pichia kudriavzevii)	IC50 (Candida albicans)	IC50 (Candida tropicalis)	IC50 (Pichia kudriavzevii)
C1CCC([C@H]2OO[C@@H](C3CCCCC3)[C@H]3O[C@H]32)CC1	100 µM	25 µM	400 µM	–	–	–
C1=C[C@@H](C2CCCC2)OOC1	500 µM	250 µM	> 1000 µM	–	–	–
C1CCC([C@H]2OO[C@@H](C3CCCC3)[C@@H]3O[C@@H]32)C1	125 µM	125 µM	63 µM	–	–	–
C1CCC([C@H]2OOC[C@@H]3O[C@@H]32)C1	500 µM	250 µM	500 µM	–	–	–
C1CCC([C@H]2OOC[C@@H]3O[C@@H]32)CC1	250 µM	125 µM	500 µM	–	–	–
O=C(C1CCCCC1)[C@H]1O[C@H]1[C@@H](O)C1CCCCC1	250 µM	63 µM	500 µM	–	–	–
C1=C[C@H](C2CCCC2)OO[C@@H]1C1CCCC1	250 µM	125 µM	> 1000 µM	–	–	–
C1=C[C@@H](C2CCCCC2)OOC1	9.5 µM	40 µM	75 µM	–	–	–
C1=C[C@H](C2CCCCC2)OO[C@@H]1C1CCCCC1	> 1000 µM	200 µM	400 µM	–	–	–
C1CCC([C@H]2OOC[C@H]3O[C@@H]23)C1	250 µM	75 µM	300 µM	–	–	–
C1CC([C@H]2OO[C@@H](C3CCC3)[C@@H]3O[C@@H]32)C1	250 µM	500 µM	500 µM	–	–	–
C1=C[C@H](C2CCC2)OO[C@@H]1C1CCC1	125 µM	125 µM	250 µM	–	–	–
C1CC([C@H]2OO[C@@H](C3CCC3)[C@H]3O[C@H]32)C1	250 µM	250 µM	500 µM	–	–	–
C1CCC([C@H]2OO[C@@H](C3CCCCC3)[C@@H]3O[C@@H]32)CC1	100 µM	200 µM	> 1000 µM	–	–	–
C1CCC([C@H]2OO[C@@H](C3CCCC3)[C@H]3O[C@H]32)C1	250 µM	125 µM	125 µM	–	–	–
C[C@@H]1[C@H](O)[C@@H](C)/C=C/C=C/C=C/C=C/C=C/C=C/C=C/[C@H](O[C@@H]2O[C@H](C)[C@@H](O)[C@H](N)[C@@H]2O)C[C@@H]2O[C@](O)(C[C@@H](O)C[C@@H](O)[C@H](O)CC[C@@H](O)C[C@@H](O)CC(=O)O[C@H]1C)C[C@H](O)[C@H]2C(=O)O [AMPHOTERICIN B]	< 0.5 µM	0.1 µM	0.2 µM	–	–	–
CC(=O)N1CCN(c2ccc(OCC3COC(Cn4ccnc4)(c4ccc(Cl)cc4Cl)O3)cc2)CC1 (centres undefined) [KETOCONAZOLE]	250 µM	12 µM	100 µM	–	–	–
NYSTATIN	–	–	–	250 µM	100 µM	100 µM
